Measurements from ChEMBL document CHEMBL4334484, “Polyketides and a Dihydroquinolone Alkaloid from a Marine-Derived Strain of the Fungus Metarhizium marquandii” (2019).
The source made the active and inactive calls. No cut-off for these calls is given here.

How the values were obtained:
[1] = test system: L5178Y; assay: Cytotoxicity against mouse L5178Y cells assessed as cell growth inhibition at 10 ug/ml measured after 72 hrs by MTT assay; type: functional, cell-based
Outline: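 L5178Y mouse lymphoma cells, MTT read-out relative to untreated controls, compounds at 10 μg/mL. Negative control: medium with 0.1% ethylene glycol monomethyl ether/DMSO; kahalalide F positive control. Three independent experiments, each in triplicate.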

[2] = test system: Mycobacterium tuberculosis; assay: Antibacterial activity against Mycobacterium tuberculosis by CLSI protocol based broth microdilution method; type: functional
Outline: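 Broth microdilution per CLSI guidelines. Serial 2-fold dilutions up to a highest tested concentration of 64 μg/mL, with DMSO diluted along with the compounds. Rifampicin served as positive control.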

[3] = test system: Staphylococcus aureus; assay: Antibacterial activity against Staphylococcus aureus ATCC 29213 by CLSI protocol based broth microdilution method; type: functional
Outline: (§1)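 Serial 2-fold dilutions, DMSO diluted along with compounds; highest concentration tested 64 μg/mL. Moxifloxacin positive control for S. aureus, rifampicin for A. baumanii and P. aeruginosa.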

[4] = test system: Staphylococcus aureus; assay: Antibacterial activity against Staphylococcus aureus ATCC 700699 by CLSI protocol based broth microdilution method; type: functional; outline: as §1
[5] = test system: Acinetobacter baumannii; assay: Antibacterial activity against Acinetobacter baumannii BAA 1605 by CLSI protocol based broth microdilution method; type: functional; outline: as §1
[6] = test system: Pseudomonas aeruginosa; assay: Antibacterial activity against Pseudomonas aeruginosa 27853 by CLSI protocol based broth microdilution method; type: functional; outline: as §1

Row | Structure (SMILES) | Activity [1] | MIC [2] [µM] | MIC [3] [µM] | MIC [4] [µM] | MIC [5] [µM] | MIC [6] [µM]
1 | O=C1Nc2ccccc2[C@](O)(c2cccc(O)c2)[C@H]1O | inactive | > 100 | > 100 | > 100 | > 100 | > 100
2 | CC(=O)c1cc(C)c(O)c(CC2=C(O)C(CC(=O)O)OC2=O)c1O (racemic) | inactive | > 100 | > 100 | > 100 | > 100 | > 100
